# Hits are enriched below; roughly 1.8% of the tested compounds scored in any of these assays.
# APJ ag: activates the human apelin receptor APJ | CHO-K1 APJ PathHunter beta-arrestin, luminescence; 0% DMSO wells, 100% apelin | activation, % at 20 µM | P35414 | 330,000 tested, 0.11% active;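 active means activation more than six SD over the plate average, tested at 20 µM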;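 further: 0% = DMSO alone and 100% = apelin-13 at 10 nM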
#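 Test system: CHO-K1 APJ beta-arrestin complementation cell line | Compound: Single test compound dose, 20 µM final, 1% DMSO | Incubation: Compound 90 min 25 °C, reagent 1 h | Measured by: beta-gal luminescence | Read-out basis: APJ–arrestin association signal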
# CCR6 antagonist: blocks CCL20-driven beta-arrestin recruitment at human CCR6; P51684; CHO-K1 CCR6 PathHunter beta-arrestin, luminescence, CCL20-stimulated; inhibition, % at 20 µM; 340,000 tested, 0.49% active; AID 493098;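 active means compounds whose inhibition of the agonist-driven luminescence signal at 20 µM reaches about 50%, limit read from the data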;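 further: cells stimulated with CCL20 at 14 nM final; plate controls were DMSO with CCL20 for no effect and DMSO without agonist for full effect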
# CXCR6 inh: blocks human CXCR6 beta-arrestin recruitment; O00574; CHO-K1 PathHunter CXCR6 beta-arrestin, luminescence; inhibition, % at 20 µM; 360,000 tested, 0.36% active; in the data active means inhibition above about 34%, passing the limit was not always enough;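 further: antagonist mode with CXCL16 agonist at 10 nM final; 0% = 10 nM CXCL16 with DMSO and 100% = unstimulated wells without agonist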
# EBI2 antag: antagonists of human EBI2 receptor | EBI2 beta-arrestin recruitment, luminescence, 7a,25-OHC stimulated | inhibition, % at 5 µM | 360,000 tested, 0.81% active | AID 651636; in the data active means inhibition above about 38%;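 further: enzyme fragment complementation signal reports receptor beta-arrestin coupling in cells; 0% = agonist plus DMSO wells and 100% = wells without agonist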
# APJ antag: antagonists of human APJ apelin receptor; 330,000 tested, 0.32% active; P35414; inhibition, % at 20 µM; CHO-K1 APJ beta-arrestin complementation, luminescence;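 active means inhibition above about 40% at 20 µM, limit read from the data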;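 further: cells challenged with 10 nM apelin-13 agonist together with compound; plate controls were apelin-13 plus DMSO wells for no effect and DMSO wells lacking apelin-13 for full effect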
# B2AR ag: human beta-2 adrenergic receptor agonism by FAP | Am2.2-beta2AR cells, FAP receptor internalization, flow cytometry | response, % (no concentration beside the values) | 340,000 tested, 0.43% active;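 active means response above a set limit, near 3 SD of response in nonfluorescent compounds, cut at about 42% in these data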
# Target sequence (P07550 whole entry, looked up): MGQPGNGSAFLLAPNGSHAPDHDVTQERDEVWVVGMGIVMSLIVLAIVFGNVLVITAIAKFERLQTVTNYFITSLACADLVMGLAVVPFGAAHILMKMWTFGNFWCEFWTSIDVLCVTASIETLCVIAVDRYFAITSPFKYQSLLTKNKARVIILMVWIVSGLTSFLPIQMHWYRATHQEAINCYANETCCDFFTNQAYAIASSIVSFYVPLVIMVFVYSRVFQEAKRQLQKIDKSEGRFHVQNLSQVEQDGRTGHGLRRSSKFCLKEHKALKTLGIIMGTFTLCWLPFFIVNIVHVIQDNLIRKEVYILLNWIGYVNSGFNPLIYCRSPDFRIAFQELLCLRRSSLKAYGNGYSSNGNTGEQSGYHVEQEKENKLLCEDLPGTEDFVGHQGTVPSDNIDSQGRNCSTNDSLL
# Starred values were filed as active, the others as inactive; . = no result shown.
SMILES,APJ ag,CCR6 antagonist,CXCR6 inh,EBI2 antag,APJ antag,B2AR ag
C=CCc1cccc(/C=N/NC(=O)C(C)Nc2ccc(C)cc2)c1O (configuration not stated),-1,29,-6,41*,10,18
CCC[N+](CC#Cc1ccccc1)(CCC)CC(=O)OC,-2,-9,-11,-3,6,-15
Cc1oc2c(c1C(=O)c1ccccc1)C(=O)C(=O)c1ccccc1-2,9,71*,36,-4,-11,98*
Cc1cc(C(=O)CSc2nnc(-c3cccc(F)c3)n2N)c(C)n1Cc1ccc2c(c1)OCO2,-8,11,1,10,-10,82*
CC1CC(C)CN(S(=O)(=O)N2CCCC(C(=O)NCc3ccccc3Cl)C2)C1 (configuration not stated),4,56*,7,5,4,1
COC1=C(OC)C(=O)C(Sc2ccc3ccccc3c2)=CC1=O,.,.,72*,-1,.,16
CCCCn1c(N)c(N(CCOC)C(=O)c2oc3c(Cl)cccc3c2C)c(=O)[nH]c1=O,.,.,0,-2,.,.
Cc1ccsc1C=Nc1ccc(O)cc1,-1,8,-6,45*,-14,2
COc1ccc(/C=C(/NC(=O)c2ccco2)C(=O)N2CCOCC2)cc1,0,15,6,1,17,49*
O=C(CSc1ccc2nnc(-c3cccnc3)n2n1)Nc1ccccc1F,.,.,-4,-2,.,.
COC(=O)C[C@H]1CC[C@@H](NC(=O)Nc2ccc(C(F)(F)F)cc2)[C@@H](CO)O1,.,.,.,5,.,.
Cc1cc(C(=O)OCC(=O)Nc2ccccc2C#N)c(C)o1,-5,5,-9,-5,24,0
CCOc1ccccc1N1C(=O)CC(Sc2n[nH]c(-c3ccccc3)n2)C1=O (configuration not stated),-2,70*,-8,-12,4,25
CC(C)N=c1cc2n(-c3ccc(Cl)cc3)c3ccccc3nc-2cc1Nc1ccc(Cl)cc1,-7,50,46*,4,67*,33
CCCNC(=O)C1(C)CCN(C(=O)COCc2ccccc2)C1 (configuration not stated),.,.,-5,-11,.,.
Cn1ccnc1C1CCCCN1Cc1nc(-c2ccc3c(c2)OCO3)no1 (configuration not stated),-2,12,9,14,-8,6
CSc1cnn(CCC#N)c(=O)n1,.,.,-3,0,.,.
Cc1cc(Cl)cc(Cl)c1OCCN1CCCC1,-3,3,9,4,3,5
Cc1csc2nc(COC(=O)CNC(=O)c3ccc(Cl)cc3)cc(=O)n12,-1,4,12,-4,8,6
CCOc1ccc2[nH]c(=O)c(C(c3nnnn3C3CCCCC3)N3CCN(C)CC3)cc2c1 (configuration not stated),0,-16,4,-8,0,-3
NC(=O)c1cccc(-c2coc3c(C(=O)NCc4ccccc4)cccc23)c1,.,.,-7,8,.,.
N#Cc1cc(Oc2ccc3ccccc3c2)c(-n2nnc3ccccc32)cc1C#N,-4,14,5,10,7,48*
OC(COc1ccccc1)CN1CCCC1 (configuration not stated),-2,0,-3,2,-4,4
N#C/C(=C\c1c(Cl)cccc1Cl)c1nc2ccccc2[nH]1,-3,16,9,3,-2,56*
Cc1ccc(C)c(NC(=O)CCC(=O)N/N=C/c2cc([N+](=O)[O-])ccc2O)c1,-6,30,22,-3,39,65*
SMILES,APJ ag,CCR6 antagonist,CXCR6 inh,EBI2 antag,APJ antag,B2AR ag
Cc1c(C(=O)NC(=S)Nc2ccc3c4c(cccc24)CC3)cccc1[N+](=O)[O-],-3,67*,28,18,4,12
CCN(CC(=O)Nc1ccc(OC(F)F)cc1)C1CCCCC1,-5,0,8,4,2,-1
CC1=C(C(=O)N2CCCCCC2)CC(CC(=O)NCCc2ccccn2)C(=O)N1CCCN1CCCC1=O (configuration not stated),.,.,1,-3,.,.
CN(C)CCCn1c2c3ccccc3ccc2c2oc(=O)c3ccccc3c21,.,15,6,11,.,43*
CCN(CC)c1ccc(/C=C2\CCC(/C=C(/C#N)C(=O)Nc3ccccc3F)=C2N2CCOCC2)cc1,.,102*,45*,27,.,-5
O=NN(CCCl)C(=O)NCC1=C[N+](=O)CC=C1,.,.,4,-5,.,.
COc1ccc(-c2nn(-c3ccccc3)cc2/C=N/NC(=O)c2ccc(Br)o2)cc1,12,2,-34,-32,-27,61*
CN1CCN(Cc2c(O)ccc3cc(-c4ccccn4)c(=O)oc23)CC1,-6,6,-6,-3,18,69*
Cc1ccc(-c2csc3nc4c5ccccc5c(NCCCN(C)C)nn4c(=O)c23)cc1,11*,21,1,-7,14,25
Cc1ccsc1/C=N/NC(=O)CSCc1ccc(Cl)cc1,-3,7,-33,6,7,2
N#C/C(N=Nc1ccccc1O)=N\Nc1ccccc1O,-1,71*,13,-21,3,-55
CCN1C/C(=C/c2cccc([N+](=O)[O-])c2)C(=O)/C(=C/c2cccc([N+](=O)[O-])c2)C1,.,62*,22,27,.,87*
CC1=NN(c2ccc(Br)cc2)C(=O)/C1=C/c1cccs1,-1,12,6,57*,3,11
Oc1ccc(/C=N/NC(=S)NC2CC3CCC2C3)cc1 (configuration not stated),3,3,9,49*,-1,-12
COc1ccc(Nc2cc(C(=O)NCCCN3CCOCC3)c3ccccc3n2)cc1,-6,18,5,11,9,6
C/C(=N\Nc1ccc(C(=O)c2c(C)cc3ccccn23)cc1[N+](=O)[O-])c1ccc(O)cc1,-5,41,47*,40,17,3
CCOC(=O)/C(=C/c1ccc(N2CCC(c3ccccc3)=N2)cc1)C(C)=O,.,24,3,49*,.,-202
COc1ccc(Cc2c(-c3cccc(Cl)c3)nc3ccc(Cl)cn23)c(C)c1,.,.,-1,-6,.,.
CCCCCCn1cc(CN2CC(N3CCCCC3)CS2(=O)=O)nn1 (configuration not stated),.,.,-1,-5,.,.
Cc1cccc2sc(NNC(=O)c3ccc(S(=O)(=O)N4CC(C)CC(C)C4)cc3)nc12 (configuration not stated),17,3,7,-8,-5,48*
CC12CCC3c4ccccc4CCC3(CO1)C2 (configuration not stated),.,.,5,-16,.,.
CC1(C)OC(c2ccccc2)=C/C(=C/C=C2C(=O)c3ccccc3C2=O)O1,-7,59*,46*,10,36,-20
